From ChEMBL document CHEMBL1145071, “Oxindole-based compounds are selective inhibitors of Plasmodium falciparum cyclin dependent protein kinases” (J Med Chem, 2003)

Legend:
[1] = biological target: T1, Protein kinase Pfmrk (Plasmodium falciparum, UniProt P90584); assay: Inhibitory activity against Plasmodium falciparum cyclin dependent protein kinase, Pfmrk
T1 sequence (P90584 whole entry): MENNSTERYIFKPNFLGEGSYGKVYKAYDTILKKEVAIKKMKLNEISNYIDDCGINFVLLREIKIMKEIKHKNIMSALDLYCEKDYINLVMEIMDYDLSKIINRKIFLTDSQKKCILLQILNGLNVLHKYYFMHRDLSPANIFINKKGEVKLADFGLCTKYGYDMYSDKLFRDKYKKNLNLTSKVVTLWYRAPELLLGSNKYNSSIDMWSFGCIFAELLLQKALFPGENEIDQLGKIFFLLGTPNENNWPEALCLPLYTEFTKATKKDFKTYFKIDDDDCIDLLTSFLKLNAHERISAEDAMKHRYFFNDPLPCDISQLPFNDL

[2] = test system: Plasmodium falciparum; assay: Inhibitory activity against Plasmodium falciparum W2; type: functional, organism-based
In short: (§1)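 Cultured D6 (chloroquine-sensitive) and W2 (chloroquine-resistant) clones in A+ red cells, 6% hematocrit, 10% human serum, 90% N2/5% O2/5% CO2. Cultures at 3% parasitemia with at least 70% rings placed in drug-precoated wells for 24 h. [3H]-hypoxanthine then added for a further 18 h; uptake counted after harvest. IC50 from four-parameter nonlinear regression.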

[3] = test system: Plasmodium falciparum; assay: Inhibitory activity against Plasmodium falciparum D6; type: functional, organism-based; in short: as §1
[4] = biological target: Cyclin-dependent kinase 1/cyclin B (Homo sapiens, UniProt P06493); assay: Inhibition of human Cyclin-dependent kinase 1 cyclin B; type: protein-complex assay
[5] = biological target: PFPK5(P.falciparum) (Plasmodium falciparum, UniProt P61075); assay: Inhibition of Plasmodium falciparum cyclin dependent protein kinase, PfPK5
Sequence of PFPK5(P.falciparum) (P61075 whole entry, looked up): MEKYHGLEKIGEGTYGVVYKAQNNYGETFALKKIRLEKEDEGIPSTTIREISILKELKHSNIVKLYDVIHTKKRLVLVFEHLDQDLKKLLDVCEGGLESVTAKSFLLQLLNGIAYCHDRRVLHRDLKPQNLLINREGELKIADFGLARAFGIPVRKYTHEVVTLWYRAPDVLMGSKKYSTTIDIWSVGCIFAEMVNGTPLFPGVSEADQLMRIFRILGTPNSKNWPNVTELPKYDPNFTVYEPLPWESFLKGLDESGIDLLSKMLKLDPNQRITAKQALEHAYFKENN

SMILES	IC50 [1] [µM]	IC50 [2] [µM]	IC50 [3] [µM]	IC50 [4] [µM]	IC50 [5] [µM]
O=C1Nc2ccccc2/C1=C\c1c(Cl)cccc1Cl	17	–	–	–	–
Cn1cnc2c(NCc3ccccc3)nc(NCCO)nc21 [OLOMOUCINE]	> 1000	8	2.7	–	–
COc1cc2ncnc(Nc3cccc(O)c3)c2cc1OC	168	–	–	–	–
C/N=C/c1c(O)[nH]c2ccccc12	> 57	–	–	–	–
CC[C@H](CO)Nc1nc(NCc2ccccc2)c2ncn(C(C)C)c2n1 [SELICICLIB]	> 1000	28	33	–	–
O=Nc1c(-c2c(O)[nH]c3ccccc23)[nH]c2ccccc12 [INDIRUBIN-3-MONOXIME]	30	1.1	0.6	–	–
O=C1Nc2ccc(Br)cc2/C1=C/C(=O)c1ccccc1	3.1	> 15.2	> 15.2	30	120
O=C1Nc2ccccc2/C1=C\c1ccc(O)cc1	> 42	–	–	–	–
O=C1NC(=S)S/C1=C1\C(=O)Nc2ccc(F)cc21	> 19	–	–	–	–
COc1ccc2c(c1)/C(=C1/SC(=S)NC1=O)C(=O)N2	17.1	–	–	–	–
CCOC(=O)/C(C#N)=C1/C(=O)Nc2ccccc21	41.7	–	–	–	–
O=C1Nc2ccccc2/C1=C/C(=O)c1ccc(Br)cc1	3.5	> 15.2	> 15.2	12	130
O=C1Nc2ccccc2/C1=C\c1ccc(C(F)(F)F)cc1	4.3	–	–	–	–
COC(=O)[C@@]1(Cc2ccc(O)c(CC=C(C)C)c2)OC(=O)C(O)=C1c1ccc(O)cc1 [BUTYROLACTONE I]	94	11.7	11.7	–	–
O=C1Cc2c([nH]c3ccc(Br)cc23)-c2ccccc2N1 [KENPAULLONE]	15	3.8	3.8	–	–
O=C1Nc2ccccc2/C1=C\C(=O)c1ccccc1	4	> 20	> 20	> 16	150
CC(C)[C@H](CO)Nc1nc(Nc2cccc(Cl)c2)c2ncn(C(C)C)c2n1 [PURVALANOLA]	26	9.2	2.6	–	–
N#C/C(C(N)=O)=C1\C(=O)Nc2ccccc21	24	–	–	–	–
CC(=O)/C=C1/C(=O)Nc2ccccc21	> 37	–	–	–	–
O=C1Nc2ccccc2/C1=C\C1CCCCN1 (configuration not stated)	> 21	–	–	–	–
Cc1ccc(C(=O)/C=C2/C(=O)Nc3ccc(Br)cc32)cc1	2.9	> 14.6	> 14.6	29	120
CN[C@@H]1C[C@H]2O[C@@](C)([C@@H]1OC)n1c3ccccc3c3c4c(c5c6ccccc6n2c5c31)C(=O)NC4 (single isomer, unassigned) [STAUROSPORINE]	4	0.15	0.19	–	–
O=C1Nc2ccccc2/C1=C\c1ccc(Cl)cc1	> 37	–	–	–	–
CC(C)(C)C(=O)/C=C1/C(=O)Nc2ccccc21	> 44	–	–	–	–
O=C1Cc2c([nH]c3ccc([N+](=O)[O-])cc23)-c2ccccc2N1 [ALSTERPAULLONE]	51	4.3	4.3	–	–
O=C1Nc2ccc(Br)cc2/C1=C\C(=O)c1ccc(F)cc1	1.4	> 14.4	> 14.4	29	190
